For 36 sequences, Tm and folding enthalpy results are on record in the array DNA melting data of Ke et al. (doi:10.1101/2024.01.08.574731).

The nature of data set [1]: melting temperature; fluorescence melt of hairpins on a sequencing array, two-state fit, raised by 9.35 °C to match UV melts. The conditions noted are these: sodium 0.088 M. In short, it runs like this: (§1)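 Library hairpins on a sequenced MiSeq flow cell carried annealed Cy3 and quencher oligos, and their Cy3 fluorescence was imaged in 50 mM Na-HEPES pH 8.0 with 25 mM NaCl, in 2.5 °C steps up to 60 °C. Signals were normalised to Cy3 before quenching and to control constructs. Melting temperature and folding enthalpy were obtained from bootstrapped two-state fits, combined by inverse-variance weighting across four replicates, and the fitted temperatures were then raised by 9.35 °C to match UV melts.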

Data set [2] in a line: folding enthalpy; higher = less favourable; fluorescence melt of hairpins on a sequencing array, two-state fit. The conditions noted are these: sodium 0.088 M. Put shortly: as §1

Regarding GCTGGGCGAAAGCGGAGC (((..((....))..))), the Tm in data set [1] worked out at 44.1 °C. For the same sequence, the folding enthalpy in data set [2] was -17.2 kcal/mol.
Taken in the same sequence, the figures for GCTGGGCGAAAGCTCTGC ((.(.((....)).).)) were 53.1 °C and -22.3 kcal/mol.
Turning to GCTGGGGGAAACCCCAAC (.(((((....))))).), in data set [1], the Tm came to 38.5 °C. Besides, in data set [2], the folding enthalpy is -13.2 kcal/mol.
Taken in the same sequence, the figures for GCTGGGGGAAACCCCGGC ((.((((....)))).)) were 65.5 °C and -33.8 kcal/mol.
Taken in the same sequence, the figures for GCTGGGGGAAACCCTAGC (((.(((....))).))) were 53.2 °C and -36.2 kcal/mol.
Turning to GCTGGGGGAAACTCCGGC ((.((.(....).)).)), the Tm in data set [1] is 47.1 °C. In addition, the folding enthalpy in data set [2] is -31.1 kcal/mol.
As for GCTGGTGGAAACACCAAC (.(((((....))))).), the Tm in data set [1] was determined as 41.3 °C. For the same sequence, the folding enthalpy in data set [2] was -14.4 kcal/mol.
Taken in the same sequence, the figures for GCTGGTGGAAACACTAGC (((.(((....))).))) were 51.3 °C and -40.8 kcal/mol.
For GCTGGTGGAAACATCGGC ((.(.((....)).).)), the Tm in data set [1] was 43 °C. Further, the folding enthalpy in data set [2] was -30.4 kcal/mol.
In the case of GCTGTACGAAAGTAAAGC (((.(((....))).))), the Tm in data set [1] stood at 49.6 °C. For the same sequence, the folding enthalpy in data set [2] is -30.2 kcal/mol.
As for GCTGTACGAAAGTATAGC (((.(((....))).))), the Tm in data set [1] is 54 °C. For the same sequence, in data set [2], the folding enthalpy is -39.6 kcal/mol.
Turning to GCTGTCCGAAAGGAGAGC (((.(((....))).))), in data set [1], the Tm is 57 °C. Also, in data set [2], the folding enthalpy is -34 kcal/mol.
For GCTGTCCGAAAGGATAGC (((.(((....))).))), in that order: 59.3 °C and -39.6 kcal/mol.
Taken in the same sequence, the figures for GCTGTCGAAAGACACAGC ((((((....)))..))) were 48.3 °C and -14.7 kcal/mol.
As for GCTGTCGAAAGACAGAGC ((((((....)))..))), the Tm in data set [1] worked out at 54.8 °C. Besides, the folding enthalpy in data set [2] was -13.6 kcal/mol.
For GCTGTCGAAAGACTGAGC ((((((....)))..))), in that order: 43 °C and -18.5 kcal/mol.
Taken in the same sequence, the figures for GCTGTCGGAAACGACAAC (.(((((....))))).) were 40.9 °C and -12.9 kcal/mol.
Consider GCTGTCGGAAACGATAGC (((.(((....))).))), for which, in data set [1], the Tm stood at 53.4 °C. The folding enthalpy in data set [2] is -57.3 kcal/mol.
Take GCTGTCGGAAACGGTAGC (((..((....))..))): the Tm in data set [1] came to 41.8 °C. In data set [2], the folding enthalpy was -28.9 kcal/mol.
Consider GCTGTCTCGAAAGAGAGC (((..(((....)))))), for which, in data set [1], the Tm was 38.3 °C. In addition, the folding enthalpy in data set [2] was -15.5 kcal/mol.
GCTGTGAAAACAGC (((((....))))): the Tm in data set [1] turned out to be 63.3 °C. Besides, the folding enthalpy in data set [2] was -30.2 kcal/mol.
GCTGTGACGAAAGTCAGC (((..(((....)))))): the Tm in data set [1] is 47 °C. Further, the folding enthalpy in data set [2] was -15.1 kcal/mol.
Take GCTGTGCGAAAGCAACGC ((..(((....)))..)): the Tm in data set [1] was 49.9 °C. Further, the folding enthalpy in data set [2] was -13.7 kcal/mol.
GCTGTGCGAAAGCAGCGC ((..(((....)))..)): the Tm in data set [1] was 57.1 °C. Further, the folding enthalpy in data set [2] was -21 kcal/mol.
For the sequence GCTGTGCGAAAGCAGGGC ((..(((....)))..)), the Tm in data set [1] was determined as 50.3 °C. Besides, the folding enthalpy in data set [2] is -21.1 kcal/mol.
Taken in the same sequence, the figures for GCTGTGCGAAAGCCCAGC ((((.((....)).)))) were 61.8 °C and -28.1 kcal/mol.
Taken in the same sequence, the figures for GCTGTGCGAAAGCCCCGC ((.(.((....)).).)) were 31.1 °C and -12.5 kcal/mol.
For GCTGTGCGAAAGCGTAGC (((..((....))..))), in that order: 49.5 °C and -17.6 kcal/mol.
Turning to GCTGTGCGAAAGCTCAGC ((((.((....)).)))), the Tm in data set [1] worked out at 68 °C. Moreover, the folding enthalpy in data set [2] was -36.8 kcal/mol.
Take GCTGTGCGAAAGCTCTGC ((.(.((....)).).)): the Tm in data set [1] stood at 44.6 °C. The folding enthalpy in data set [2] is -22.1 kcal/mol.
Regarding GCTGTGCGAAAGCTTAGC (((..((....))..))), in data set [1], the Tm turned out to be 41.9 °C. For the same sequence, the folding enthalpy in data set [2] was -22.5 kcal/mol.
For GCTGTGGGAAACTACAGC (((((.(....).))))), in that order: 53.1 °C and -41.4 kcal/mol.
For GCTGTTACGAAAGTAAGC (((..(((....)))))), in that order: 37.8 °C and -21.1 kcal/mol.
GCTGTTCGAAAGAAAGC (((.(((....)))))): in data set [1], the Tm stood at 36.7 °C. In data set [2], the folding enthalpy was -15.6 kcal/mol.
For GCTGTTGGAAACAACAGC (((((((....))))))), in that order: 67.1 °C and -44.5 kcal/mol.
With GCTGTTGGAAACGATAGC (((.(.(....).).))), the Tm in data set [1] turned out to be 32 °C. The folding enthalpy in data set [2] is -20.9 kcal/mol.
